# How the values were obtained:
# Dipeptidyl peptidase 9 = Dipeptidyl peptidase 9 (Homo sapiens, UniProt Q86TI2); experiment: Inhibition of recombinant human DPP9 using H-Gly-Pro-AMC as substrate measured after 10 mins by fluorescence assay
# Method in brief: (§1)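 Recombinant human DPP-8 or DPP-9 in 100 mM Tris-HCl, 100 mM NaCl, pH 7.8 was combined with inhibitor and H-Gly-Pro-AMC substrate (303 final). The mixture was incubated at 37 °C for 10 min, then fluorescence was read at ex 380/em 460 nm; values are means of three experiments.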
# Dipeptidyl peptidase 8 = Dipeptidyl peptidase 8 (Homo sapiens, UniProt Q6V1X1); experiment: Inhibition of recombinant human DPP8 using H-Gly-Pro-AMC as substrate measured after 10 mins by fluorescence assay; method in brief: as §1
# Sequence of Dipeptidyl peptidase 8 (Q6V1X1 whole entry): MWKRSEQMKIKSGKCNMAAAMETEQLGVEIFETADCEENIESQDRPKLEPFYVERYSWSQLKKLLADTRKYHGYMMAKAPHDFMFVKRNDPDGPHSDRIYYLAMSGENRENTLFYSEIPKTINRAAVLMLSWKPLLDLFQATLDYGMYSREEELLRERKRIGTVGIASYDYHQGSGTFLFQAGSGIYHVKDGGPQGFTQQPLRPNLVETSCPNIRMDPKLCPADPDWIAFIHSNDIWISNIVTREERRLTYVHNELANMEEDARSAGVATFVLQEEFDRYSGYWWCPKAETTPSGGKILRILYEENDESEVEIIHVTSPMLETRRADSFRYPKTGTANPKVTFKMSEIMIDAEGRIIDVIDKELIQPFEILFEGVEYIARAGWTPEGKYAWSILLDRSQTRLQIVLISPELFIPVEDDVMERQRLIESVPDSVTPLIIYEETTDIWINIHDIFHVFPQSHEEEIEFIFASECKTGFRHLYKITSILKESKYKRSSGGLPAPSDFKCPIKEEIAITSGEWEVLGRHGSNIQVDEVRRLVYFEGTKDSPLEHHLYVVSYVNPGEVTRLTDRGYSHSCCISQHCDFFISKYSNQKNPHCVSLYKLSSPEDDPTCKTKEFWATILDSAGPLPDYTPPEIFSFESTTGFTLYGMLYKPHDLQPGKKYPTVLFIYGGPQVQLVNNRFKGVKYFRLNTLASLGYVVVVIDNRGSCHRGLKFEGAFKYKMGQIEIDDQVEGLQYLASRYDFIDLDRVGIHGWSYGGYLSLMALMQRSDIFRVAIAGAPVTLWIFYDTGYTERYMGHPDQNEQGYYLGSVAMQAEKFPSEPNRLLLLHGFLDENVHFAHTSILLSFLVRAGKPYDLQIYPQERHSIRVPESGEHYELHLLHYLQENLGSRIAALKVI
# HepG2 [1] = experiment: Cytotoxicity against human HepG2 cells assessed as reduction in cell viability after 48 hrs by MTT assay; type: cell-based; conditions: hepg2, 48 h
# Method in brief: (§2)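 HepG2 cells in DMEM were exposed to compound in DMSO at 1–100 μM final, or DMSO alone as negative control, for 48 h. MTT (5 mg/ml, 20 µL) was then added for 6 h, the supernatant removed and the formazan dissolved in DMSO. Absorbance was read at 490 nm; viability is expressed versus control; mean ± SD, n=3.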
# HepG2 [2] = experiment: Cytotoxicity against human HepG2 cells assessed as reduction in cell viability at 100 uM after 48 hrs by MTT assay; type: cell-based; conditions: hepg2, 48 h; method in brief: as §2
# Mus musculus [3] = species on record: Mus musculus; experiment: animal or person; conditions: C57BL/6, ip, read-out: MED
# Mus musculus [4] = experiment: Antidiabetic activity in ip dosed C57BL/6 mouse as reduction in blood glucose level administered as single dose pretreated for 30 mins followed by dextrose-challenge measured up to 2 hrs by IPGTT; type: functional, organism-based
# Method in brief: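 Diabetic male mice (strain given as C57BL/6 and as BALB/c) received a single intraperitoneal dose of 1, 5 or 10 mg/kg, or saline as control, 30 min before an injected dextrose challenge (2 g/kg). Blood glucose was read at 0, 0.5, 1, 1.5 and 2 h, and glucose AUC was computed over 0–120 min; mean ± SD, n = 4.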
# [5] = Cytotoxicity against human HepG2 cells assessed as cell viability at 100 uM after 48 hrs by MTT assay relative to control; type: cell-based; conditions: read-out: Activity; method in brief: as §2
# Sequence of Dipeptidyl peptidase 9 (Q86TI2 whole entry): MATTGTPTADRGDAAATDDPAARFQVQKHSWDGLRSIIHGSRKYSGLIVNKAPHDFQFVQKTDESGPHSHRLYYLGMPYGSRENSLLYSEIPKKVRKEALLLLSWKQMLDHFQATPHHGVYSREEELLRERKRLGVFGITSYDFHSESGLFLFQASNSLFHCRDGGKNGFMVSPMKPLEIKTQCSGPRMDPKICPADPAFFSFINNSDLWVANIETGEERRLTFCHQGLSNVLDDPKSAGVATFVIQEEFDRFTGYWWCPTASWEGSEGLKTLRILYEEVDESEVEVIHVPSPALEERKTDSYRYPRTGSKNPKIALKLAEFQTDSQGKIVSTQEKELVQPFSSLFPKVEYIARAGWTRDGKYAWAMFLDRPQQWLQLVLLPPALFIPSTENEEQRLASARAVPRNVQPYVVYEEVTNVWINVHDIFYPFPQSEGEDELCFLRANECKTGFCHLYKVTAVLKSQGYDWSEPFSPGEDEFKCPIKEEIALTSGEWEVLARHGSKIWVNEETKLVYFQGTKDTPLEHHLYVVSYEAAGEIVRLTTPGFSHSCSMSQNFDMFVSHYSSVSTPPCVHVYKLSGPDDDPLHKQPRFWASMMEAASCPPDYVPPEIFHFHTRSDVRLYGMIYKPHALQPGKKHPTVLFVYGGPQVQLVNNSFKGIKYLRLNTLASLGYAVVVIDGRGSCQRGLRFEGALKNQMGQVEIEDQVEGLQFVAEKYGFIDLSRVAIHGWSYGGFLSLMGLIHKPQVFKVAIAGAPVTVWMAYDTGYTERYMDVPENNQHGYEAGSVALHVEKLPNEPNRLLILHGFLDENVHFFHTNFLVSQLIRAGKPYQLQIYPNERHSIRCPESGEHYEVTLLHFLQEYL
IC50 (Dipeptidyl peptidase 9) [µM],IC50 (Dipeptidyl peptidase 8) [µM],SMILES,Activity (HepG2 [1]),Activity (HepG2 [2]),minimal effective dose (Mus musculus [3]) [mg/kg],Activity (Mus musculus [4]),"viability at 48 h, 100 µM [5] [%]"
> 100,> 100,O=c1cc(N2CCNCC2)n(Cc2ccccc2[N+](=O)[O-])c2ccnn12,–,–,–,–,–
> 100,> 100,N#Cc1ccccc1Cc1c(Cl)nc2ccnn2c1N1CCC[C@@H](N)C1,Dose-dependent effect,Toxic,–,–,–
> 100,> 100,O=c1cc(N2CCNCC2)n(Cc2ccccc2)c2ccnn12,–,–,–,–,–

# The remaining lines, values behind:
SMILES,IC50 (Dipeptidyl peptidase 9) [µM],IC50 (Dipeptidyl peptidase 8) [µM],Activity (HepG2 [1]),Activity (HepG2 [2]),minimal effective dose (Mus musculus [3]) [mg/kg],Activity (Mus musculus [4]),"viability at 48 h, 100 µM [5] [%]"
N#Cc1ccccc1Cn1c(N2CCC[C@@H](N)C2)cc(=O)n2nccc12,> 100,> 100,–,–,–,–,–
Cc1ccc(Cn2c(N3CCC[C@@H](N)C3)cc(=O)n3nccc23)cc1,> 100,> 100,–,–,–,–,–
N#Cc1ccccc1Cn1c(N2CCNCC2)cc(=O)n2nccc12,> 100,> 100,Dose-dependent effect,–,1,Dose-dependent effect,> 60
Cc1ccc(Cn2c(N3CCNCC3)cc(=O)n3nccc23)cc1,> 100,> 100,–,–,–,–,–
